6 compounds from ChEMBL document CHEMBL4622964, “Designing Dihydrofolate Reductase Inhibitors as X-ray Radiosensitizers to Reverse Radioresistance of Cervical Cancer” (ACS Med Chem Lett, 2020) can be followed below.

The target in one data set is T1, Dihydrofolate reductase (Homo sapiens, UniProt P00374).
T1 sequence (P00374 whole entry): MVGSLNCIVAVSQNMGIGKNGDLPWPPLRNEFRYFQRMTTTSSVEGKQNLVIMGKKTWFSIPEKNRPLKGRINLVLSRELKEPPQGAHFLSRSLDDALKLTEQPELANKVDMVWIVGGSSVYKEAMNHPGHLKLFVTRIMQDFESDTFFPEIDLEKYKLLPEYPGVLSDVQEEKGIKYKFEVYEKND
The experiment in a line: Inhibition of recombinant human DHFR using dihydrofolate as substrate in presence of NADPH.

In data set [1] the test system is HeLa. The experiment in a line: Antiproliferative activity against human HeLa cells assessed as reduction in cell viability preincubated for 12 hrs followed by 4 Gy irradiation and measured after 60 hrs by MTT assay. Type of data set: functional, cell-based. Particulars: light or radiation study. The method, boiled down:
(§1)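 MTT viability assay in HeLa cancer cells, with the test agent alone (0 Gy) or combined with 4 Gy X-rays. IC50 values are in μM. Sensitivity enhancement ratio = IC50(0 Gy)/IC50(4 Gy).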

Data set [2] is described as follows: Safety index, ratio of IC50 for cytotoxicity against human Ect1 cells assessed as reduction in cell viability to IC50 for antiproliferative activity against human HeLa cells assessed as reduction in cell viability incubated for 12 hrs by MTT assay. It counts as toxicity, cell-based. The note with it: Ect1 cells versus HeLa cells, read-out: Ratio IC50. The method, boiled down: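 Safe index SI0 from MTT assay without irradiation: IC50 in Ect1/E6E7 normal ectocervical cells divided by IC50 in HeLa cells.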

Data set [3] in a line: Cytotoxicity against human Ect1 cells assessed as reduction in cell viability in presence of 4 Gy irradiation by MTT assay. Type of data set: cell-based. Particulars: light or radiation study. The method, boiled down:
(§2)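 MTT viability assay in Ect1/E6E7 normal ectocervical epithelial cells, with the test agent alone (0 Gy) or combined with 4 Gy X-rays. IC50 values are in μM.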

Data set [4] in a line: Ratio of IC50 for cytotoxicity against human Ect1 cells assessed as reduction in cell viability by MTT assay to cytotoxicity against human Ect1 cells assessed as reduction in cell viability in presence of 4 Gy irradiation by MTT assay. Type of data set: cell-based. Particulars: read-out: Ratio IC50. In short, it runs like this:
(§3)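 MTT viability assay on Ect1/E6E7 normal ectocervical cells and HeLa cells, with 0 or 4 Gy X-rays. SER = IC50(0 Gy)/IC50(4 Gy) in the same line; safe index SI4 = IC50 Ect1/E6E7 + 4 Gy divided by IC50 HeLa + 4 Gy.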

Data set [5] has as its system HeLa. The experiment in a line: Antiproliferative activity against human HeLa cells assessed as reduction in cell viability incubated for 12 hrs by MTT assay. Type of data set: functional, cell-based. In short, it runs like this:
as §1

Data set [6] in a line: Cytotoxicity against human Ect1 cells assessed as reduction in cell viability by MTT assay. Type of data set: cell-based. The method, boiled down: as §2
Data set [7] is described as follows: Safety index, ratio of IC50 for cytotoxicity against human Ect1/E6E7 cells assessed as reduction in cell viability in presence of 4 Gy irradiation by MTT assay to antiproliferative activity against human HeLa cells assessed as reduction in cell viability preincubated for 12 hrs followed by 4 Gy irradiation and measured after 60 hrs by MTT assay. Type of data set: toxicity, cell-based. The note with it: Ect1/E6E7 cells versus HeLa cells, read-out: Ratio IC50. In short, it runs like this: as §3

For data set [8], the system named is HeLa. Put plainly: Ratio of IC50 for antiproliferative activity against human HeLa cells assessed as reduction in cell viability incubated for 12 hrs to IC50 for antiproliferative activity against human HeLa cells assessed as reduction in cell viability preincubated for 12 hrs followed by 4 Gy irradiation and measured after 60 hrs by MTT assay. It counts as functional. The method, boiled down: as §1

Each structure is given as a SMILES string.

Take `Nc1nc(N)c2nc3c4cccnc4c4ncccc4c3nc2n1`: the concentration for half-maximal inhibition (IC50) on Dihydrofolate reductase was found to be 5.8 µM; with HeLa [1], 6.3 µM; in data set [3], 13.9 µM; in the data set with HeLa [5], 9.8 µM; in [6], 20 µM. For the same compound, the selectivity ratio at 12 h in data set [2] stood at 2. The selectivity ratio in data set [4] came out at 1.4. Also, the selectivity ratio at 60 h in [7] is 2.2. In the data set on HeLa [8], the “Ratio IC50” value is 1.6.
In the case of `CN(Cc1cnc2nc(N)nc(N)c2n1)c1ccc(C(=O)N[C@@H](CCC(=O)O)C(=O)O)cc1` [METHOTREXATE], the 50% inhibitory concentration (IC50) amounted to 0.82 µM in the data set with HeLa [1], 1.8 µM in [3], 1.5 µM in the data set with HeLa [5] and 2.9 µM in data set [6].
Take `Nc1nc(N)c2nc(-c3cccs3)c(-c3cccs3)nc2n1`: the IC50 at Dihydrofolate reductase is 1.43 µM; in the data set on HeLa [1] it was 2.3 µM; in [3], 5.3 µM; in the data set on HeLa [5], 4.6 µM; in data set [6], 10.9 µM. The selectivity ratio at 12 h in data set [2] turned out to be 2.5. Moreover, in data set [4], the selectivity ratio worked out at 2.1. Further, the selectivity ratio at 60 h in data set [7] came to 2.3. For the same compound, in the data set with HeLa [8], the “Ratio IC50” value worked out at 2.
On to `Nc1nc(N)c2nc(-c3ccccc3)c(-c3ccccc3)nc2n1`, for which the IC50 came to 14.8 µM in the data set on HeLa [1], 38.1 µM in data set [3], 32.6 µM with HeLa [5] and 59.3 µM in data set [6].
Turning to `Nc1nc(N)c2nc3c4ccccc4c4ccccc4c3nc2n1`, the IC50 at Dihydrofolate reductase is over 50 µM; in the data set with HeLa [1] it was over 80 µM; in [3] it was over 80 µM; in the data set with HeLa [5], over 80 µM; in data set [6], over 80 µM.
As for `Nc1nc(N)c2nc(-c3ccco3)c(-c3ccco3)nc2n1`, the IC50 on Dihydrofolate reductase was found to be 10.4 µM; in the data set with HeLa [1], 14.6 µM; in data set [3], 19.8 µM; in the data set with HeLa [5], 24.5 µM; in data set [6], 40.1 µM. The selectivity ratio at 12 h in data set [2] was found to be 1.6. In addition, the selectivity ratio in [4] is 2. Further, the selectivity ratio at 60 h in [7] stood at 1.4. Moreover, the “Ratio IC50” value with HeLa [8] came out at 1.7.
